Data from ChEMBL document CHEMBL4359823, “Switching on the activity of 1,5-diaryl-pyrrole derivatives against drug-resistant ESKAPE bacteria: Structure-activity relationships and mode of action studies” (Eur J Med Chem, 2019).
Converted amounts (≈) assume the structure as drawn. The source made the active and inactive calls. The calls are words filed in the database; no cut-off is given here.

Legend:
Enterococcus faecalis [1] = assay: Antibacterial activity against vancomycin resistant Enterococcus faecalis NCTC12204 measured after overnight incubation by microbroth dilution method; format: functional
How it was run: (§1)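 Microbroth dilution: DMSO stocks diluted in water, 2-fold series. Overnight TSB cultures back-diluted to OD 0.01 and mixed 1:1 with compound. Incubated overnight at 37 °C; MIC taken as lowest concentration without visible growth (<0.1 OD600). Run in duplicate; matching DMSO levels checked for effect on growth.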

Enterococcus faecalis [2] = assay: Antibacterial activity against vancomycin resistant Enterococcus faecalis NCTC12201 measured after overnight incubation by microbroth dilution method; format: functional; how it was run: as §1
Staphylococcus aureus [3] = assay: Antibacterial activity against methicillin sensitive Staphylococcus aureus NCTC 6571 measured after overnight incubation by microbroth dilution method; format: functional; how it was run: as §1
Staphylococcus aureus [4] = assay: Antibacterial activity against methicillin resistant Staphylococcus aureus NCTC13616 measured after overnight incubation by microbroth dilution method; format: functional; how it was run: as §1
Staphylococcus aureus [5] = assay: Antibacterial activity against methicillin resistant Staphylococcus aureus NCTC13277 measured after overnight incubation by microbroth dilution method; format: functional; how it was run: as §1
Enterococcus faecalis [6] = assay: Antibacterial activity against vancomycin sensitive Enterococcus faecalis NCTC775 measured after overnight incubation by microbroth dilution method; format: functional; how it was run: as §1
Klebsiella pneumoniae [7] = assay: Antibacterial activity against Klebsiella pneumoniae NCTC13368 measured after overnight incubation by microbroth dilution method; format: functional
How it was run: (§2)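 Microbroth dilution MIC. Compound DMSO stocks were diluted in water as a 2-fold series. Overnight TSB cultures were back-diluted to OD 0.01 and mixed 1:1 with compound. Plates were incubated overnight at 37 °C. MIC was the lowest concentration without visible growth (<0.1 OD600), run in duplicate.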

Klebsiella pneumoniae [8] = assay: Antibacterial activity against Klebsiella pneumoniae M6 measured after overnight incubation by microbroth dilution method; format: functional; how it was run: as §2
Acinetobacter baumannii [9] = assay: Antibacterial activity against Acinetobacter baumannii AYE measured after overnight incubation by microbroth dilution method; format: functional; how it was run: as §2
Acinetobacter baumannii [10] = assay: Antibacterial activity against Acinetobacter baumannii ATCC 17978 measured after overnight incubation by microbroth dilution method; format: functional; how it was run: as §2
Pseudomonas aeruginosa [11] = assay: Antibacterial activity against Pseudomonas aeruginosa PAO1 measured after overnight incubation by microbroth dilution method; format: functional; how it was run: as §2
Pseudomonas aeruginosa [12] = assay: Antibacterial activity against Pseudomonas aeruginosa NCTC13437 measured after overnight incubation by microbroth dilution method; format: functional; how it was run: as §2
Escherichia coli [13] = assay: Antibacterial activity against Escherichia coli NCTC12923 measured after overnight incubation by microbroth dilution method; format: functional; how it was run: as §2
HEK293 = assay: Cytotoxicity again human HEK293 cells measured after 24 hrs by XTT assay; format: cell-based; conditions: HEK293, 24 h
How it was run: (§3)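 Cells were grown in EMEM with glutamine, 10% FBS and non-essential amino acids at 37 °C, 10% CO2. Seeding was 1 x 10^5 cells/mL (HEK293) or 4 x 10^4 cells/mL (HeLa), then 24 h adherence. Doubling compound dilutions were applied for 24 h. XTT/PMS was added for 4 h in the dark, with absorbance read at 450 nm. Untreated cells were the 100% control and water-treated cells the 0% control; IC50 was fitted.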

HeLa = assay: Cytotoxicity again human HeLa cells measured after 24 hrs by XTT assay; format: cell-based; how it was run: as §3
Klebsiella pneumoniae [14] = assay: Antibacterial activity against Klebsiella pneumoniae NCTC13368 measured after overnight incubation in presence of polymyxin B nonapeptide by microbroth dilution method; format: functional
Klebsiella pneumoniae [15] = assay: Antibacterial activity against Klebsiella pneumoniae M6 measured after overnight incubation in presence of polymyxin B nonapeptide by microbroth dilution method; format: functional
Acinetobacter baumannii [16] = assay: Antibacterial activity against Acinetobacter baumannii AYE measured after overnight incubation in presence of polymyxin B nonapeptide by microbroth dilution method; format: functional
Acinetobacter baumannii [17] = assay: Antibacterial activity against Acinetobacter baumannii ATCC 17978 measured after overnight incubation in presence of polymyxin B nonapeptide by microbroth dilution method; format: functional
Pseudomonas aeruginosa [18] = assay: Antibacterial activity against Pseudomonas aeruginosa PAO1 measured after overnight incubation in presence of polymyxin B nonapeptide by microbroth dilution method; format: functional
Pseudomonas aeruginosa [19] = assay: Antibacterial activity against Pseudomonas aeruginosa NCTC13437 measured after overnight incubation in presence of polymyxin B nonapeptide by microbroth dilution method; format: functional
Escherichia coli [20] = assay: Antibacterial activity against Escherichia coli NCTC12923 measured after overnight incubation in presence of polymyxin B nonapeptide by microbroth dilution method; format: functional
Klebsiella pneumoniae [21] = assay: Antibacterial activity against Klebsiella pneumoniae NCTC13368 measured after overnight incubation in presence of phenylalanine arginine beta-naphthylamide by microbroth dilution method; format: functional; how it was run: as §2
Klebsiella pneumoniae [22] = assay: Antibacterial activity against Klebsiella pneumoniae M6 measured after overnight incubation in presence of phenylalanine arginine beta-naphthylamide by microbroth dilution method; format: functional; how it was run: as §2
Acinetobacter baumannii [23] = assay: Antibacterial activity against Acinetobacter baumannii AYE measured after overnight incubation in presence of phenylalanine arginine beta-naphthylamide by microbroth dilution method; format: functional; how it was run: as §2
Acinetobacter baumannii [24] = assay: Antibacterial activity against Acinetobacter baumannii ATCC 17978 measured after overnight incubation in presence of phenylalanine arginine beta-naphthylamide by microbroth dilution method; format: functional; how it was run: as §2
Pseudomonas aeruginosa [25] = assay: Antibacterial activity against Pseudomonas aeruginosa PAO1 measured after overnight incubation in presence of phenylalanine arginine beta-naphthylamide by microbroth dilution method; format: functional; how it was run: as §2
Pseudomonas aeruginosa [26] = assay: Antibacterial activity against Pseudomonas aeruginosa NCTC13437 measured after overnight incubation in presence of phenylalanine arginine beta-naphthylamide by microbroth dilution method; format: functional; how it was run: as §2
Escherichia coli [27] = assay: Antibacterial activity against Escherichia coli NCTC12923 measured after overnight incubation in presence of phenylalanine arginine beta-naphthylamide by microbroth dilution method; format: functional; how it was run: as §2
Staphylococcus aureus [28] = assay: Bactericidal activity against methicillin resistant Staphylococcus aureus NCTC13616 at 4 times MIC measured at 0 to 24 hrs by time kill assay; format: functional, organism-based
How it was run: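 Overnight cultures back-diluted to OD 0.01 in glass universals, compound added at 4 x MIC, 37 °C with shaking at 200 rpm. Sampled at 0, 2, 4, 6 and 24 h; CFU/mL counted by Miles-Misra; untreated control included.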

DNA gyrase = DNA gyrase (Staphylococcus aureus, UniProt P0A0K8+P20831, S84L); assay: Inhibition of Staphylococcus aureus DNA gyrase S84L mutant; format: protein-complex assay
Staphylococcus aureus [29] = assay: Antibacterial activity against Staphylococcus aureus NCTC13616 assessed as generation of drug resistance at 2 times MIC measured after 48 hrs by agar-based microbroth dilution method; format: functional
How it was run: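 Agar method: exponentially growing bacteria, in known numbers, plated on agar with doubling compound concentrations at and above the MIC; incubated 48 hours. Colonies growing above the MIC were picked and re-tested by microbroth MIC for raised resistance. Resistance frequency reported at 2xMIC.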

Enterococcus faecalis [30] = assay: Bacteriostatic activity against vancomycin resistant Enterococcus feacalis NCTC12204 at 4 times MIC measured at 0 to 24 hrs by time kill assay
Enterococcus faecium = assay: Antibacterial activity against Enterococcus faecium NCTC12204 assessed as generation of drug resistance at 2 times MIC measured after 48 hrs by agar-based microbroth dilution method

Cc1c(CNC2CCCCC2)cc(-c2ccc(C(C)C)cc2)n1-c1ccc(Cl)cc1
MIC (Enterococcus faecalis [1]): 2 µg/mL (≈ 4.75 µM) | MIC (Enterococcus faecalis [2]): 4 µg/mL (≈ 9.5 µM) | MIC (Staphylococcus aureus [3]): 4 µg/mL (≈ 9.5 µM) | MIC (Staphylococcus aureus [4]): 4 µg/mL (≈ 9.5 µM) | MIC (Staphylococcus aureus [5]): 4 µg/mL (≈ 9.5 µM) | MIC (Enterococcus faecalis [6]): 4 µg/mL (≈ 9.5 µM) | MIC (Klebsiella pneumoniae [7]): > 128 µg/mL | MIC (Klebsiella pneumoniae [8]): > 128 µg/mL | MIC (Acinetobacter baumannii [9]): > 128 µg/mL | MIC (Acinetobacter baumannii [10]): 32 µg/mL (≈ 76 µM) | MIC (Pseudomonas aeruginosa [11]): > 128 µg/mL | MIC (Pseudomonas aeruginosa [12]): > 128 µg/mL | MIC (Escherichia coli [13]): > 128 µg/mL | IC50 (HEK293): 2.4 to 3 µg/mL (≈ 5.7 to 7.13 µM) | IC50 (HeLa): 2.4 to 3 µg/mL (≈ 5.7 to 7.13 µM) | MIC (Klebsiella pneumoniae [14]): > 128 µg/mL | MIC (Klebsiella pneumoniae [15]): 128 µg/mL | MIC (Acinetobacter baumannii [16]): 8 µg/mL | MIC (Acinetobacter baumannii [17]): 2 µg/mL | MIC (Pseudomonas aeruginosa [18]): 8 µg/mL | MIC (Pseudomonas aeruginosa [19]): 32 µg/mL | MIC (Escherichia coli [20]): 2 µg/mL | MIC (Klebsiella pneumoniae [21]): > 128 µg/mL | MIC (Klebsiella pneumoniae [22]): > 128 µg/mL | MIC (Acinetobacter baumannii [23]): 8 µg/mL | MIC (Acinetobacter baumannii [24]): 8 µg/mL | MIC (Pseudomonas aeruginosa [25]): > 128 µg/mL | MIC (Pseudomonas aeruginosa [26]): > 128 µg/mL | MIC (Escherichia coli [27]): 16 µg/mL | Activity (Staphylococcus aureus [28]): Active | IC50 (DNA gyrase): 69.1 µM | Activity (Staphylococcus aureus [29]): <7.6e-08 | Activity (Enterococcus faecalis [30]): Active | Activity (Enterococcus faecium): <9.4e-08
